Assay results reported in article PMC11276401 (RSC Advances, 2024).
Values joined by “and” are separate entries in the source; they are usually repeats but may differ in a detail not shown here. Identical values can stand only once.

Key:
MCF-7 = experiment: SRB assay, in vitro anticancer activity; type: cell-based; conditions: Homo sapiens, MCF7, 48 h, read-out: GI50 MCF-7
HeLa = experiment: SRB assay, in vitro anticancer activity; type: cell-based; conditions: Homo sapiens, 48 h, read-out: GI50 HeLa
MIAPACA = experiment: SRB assay, in vitro anticancer activity; type: cell-based; conditions: Homo sapiens, MIA PaCa-2, 48 h, read-out: GI50 MIAPACA
HeLa and MIAPACA = experiment: SRB assay, range stated over two cell lines; type: cell-based; conditions: Homo sapiens, read-out: GI50 against HeLa and MIAPACA
[1] = system: caspase 3/7 in MCF-7 cells; experiment: Caspase-Glo 3/7 activation assay; type: cell-based, human; conditions: 20 μg ml^−1, 24 h
Procedure, shortened: (§1)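 Caspase 3/7 activation in the named human cancer cells is expressed as percent activation after treatment with the test compound. Podophyllotoxin is run alongside as the positive control.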

bovine brain tubulin = experiment: Tubulin polymerization assay; type: biochemical; conditions: read-out: Tubulin polymerization inhibition IC50; 2 mg/mL tubulin, 37 °C
[2] = system: caspase 3/7, 8, and 9 in HeLa, MCF-7 and MIA PaCa2 cancer cells; experiment: Caspase 3/7, 8 and 9 activation, values not assigned to a caspase or cell line; type: cell-based, human; conditions: MCF-7 and MIA PaCa2 cells, assignment and concentration not clear
MCF-7, HeLa and MIAPACA = experiment: SRB assay, range stated over three cell lines; type: cell-based; conditions: Homo sapiens, read-out: GI50 against three cell lines
Procedure, shortened: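 Human MCF-7, HeLa and MIA PaCa-2 cancer cell lines are exposed to the test compounds, with podophyllotoxin as positive control. Growth inhibition is reported as GI50.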

[3] = system: caspase 3/7 in MIA PaCa2 cells; experiment: Caspase-Glo 3/7 activation assay; type: cell-based, human; conditions: 20 μg ml^−1, 24 h
Procedure, shortened: as §1

[4] = system: caspase 3/7 in HeLa cells; experiment: Caspase-Glo 3/7 activation assay; type: cell-based, human; conditions: 20 μg ml^−1, 24 h
Procedure, shortened: as §1

| Compound | GI50 (MCF-7) | GI50 (HeLa) | GI50 (MIAPACA) | GI50 (HeLa and MIAPACA) | caspase 3/7 activation [1] | IC50 (bovine brain tubulin) | caspase 3/7, 8, and 9 activations [2] | GI50 (MCF-7, HeLa and MIAPACA) | caspase 3/7 activation [3] | caspase 3/7 activation [4] |
| --- | --- | --- | --- | --- | --- | --- | --- | --- | --- | --- |
| COc1cc([C@@H]2c3cc4c(cc3[C@@H](OCc3cc(-c5cccc(C)c5)no3)[C@H]3COC(=O)C23)OCO4)cc(OC)c1OC (some centres unmarked) [Compound 6c] | 3920 ± 820 nM | 3830 ± 1540 nM | 4670 ± 1930 nM |  |  |  |  |  |  |  |
| COc1cc([C@@H]2c3cc4c(cc3[C@@H](OCc3cc(-c5cc(C)cc(C)c5)no3)[C@H]3COC(=O)C23)OCO4)cc(OC)c1OC (some centres unmarked) [Compound 6d] | 1340 ± 230 nM | 2740 ± 520 nM | 2280 ± 290 nM |  |  |  |  |  |  |  |
| COc1cc([C@@H]2c3cc4c(cc3[C@@H](OCc3cc(-c5ccc(Cl)cc5)no3)[C@H]3COC(=O)C23)OCO4)cc(OC)c1OC (some centres unmarked) [Compound 6f] | 2130 ± 370 nM | 3050 ± 1020 nM | 3140 ± 320 nM |  |  |  |  |  |  |  |
| COc1cc([C@@H]2c3cc4c(cc3[C@@H](OCc3cc(-c5ccc(Br)cc5)no3)[C@H]3COC(=O)C23)OCO4)cc(OC)c1OC (some centres unmarked) [Compound 6g] | 4320 ± 830 nM | 7480 ± 690 nM | 6840 ± 2010 nM |  |  |  |  |  |  |  |
| COc1cc([C@@H]2c3cc4c(cc3[C@@H](OCc3cc(-c5ccc(F)cc5)no3)[C@H]3COC(=O)C23)OCO4)cc(OC)c1OC (some centres unmarked) [Compound 6h] | 4870 ± 790 nM | 6120 ± 1080 nM | 13100 ± 3270 nM |  |  |  |  |  |  |  |
| COc1cc([C@@H]2c3cc4c(cc3[C@@H](OCc3cc(-c5ccc([N+](=O)[O-])cc5)no3)[C@H]3COC(=O)C23)OCO4)cc(OC)c1OC (some centres unmarked) [Compound 6j] | 230 ± 120 nM | 1110 ± 290 nM | 1540 ± 180 nM | 1030 to 1540 nM | 90.1% | 1320 nM |  |  |  |  |
| COc1cc([C@@H]2c3cc4c(cc3[C@@H](OCc3cc(-c5cccc(Cl)c5)no3)[C@H]3COC(=O)C23)OCO4)cc(OC)c1OC (some centres unmarked) [Compound 6k] | 3150 ± 430 nM | 9680 ± 3120 nM | 18300 ± 2870 nM |  |  |  |  |  |  |  |
| COc1cc([C@@H]2c3cc4c(cc3[C@@H](OCc3cc(-c5cc(Cl)cc(Cl)c5)no3)[C@H]3COC(=O)C23)OCO4)cc(OC)c1OC (some centres unmarked) [Compound 6m] | 360 ± 170 nM | 2190 ± 840 nM | 2330 ± 180 nM |  |  | 3790 nM | 44.8% and 53.4% and 65.0% and 63.0% and 41.9% and 51.7% |  |  |  |
| COc1cc([C@@H]2c3cc4c(cc3[C@H](O)[C@H]3COC(=O)[C@H]23)OCO4)cc(OC)c1OC [Podophyllotoxin, podophyllotoxin, reference compound] | 310 ± 190 nM | 740 ± 230 nM | 510 ± 120 nM | 510 to 740 nM | 91.9% | 840 nM |  | 310 to 510 nM | 88.6% | 86.9% |
